Test [1] is described as follows: Reversal of induction of BMP2 expression in mouse MC3T3-E1 cells at 1 uM by Western blot in presence of short interfering ERalpha-RNA. It is filed as functional, cell-based. For orientation: A western blot detects proteins with antibodies after separation by electrophoresis.
A short description of test [2]: Reversal of increase in pBMP2 expression in rat primary osteoblast cells transfected with dominant-negative mutant Src expression vector at 1 uM by luciferase method. The format is functional, cell-based.
Test [3] deals with T1, Alkaline phosphatase (Mus musculus) (UniProt Q9EQ79).
T1 sequence (whole entry): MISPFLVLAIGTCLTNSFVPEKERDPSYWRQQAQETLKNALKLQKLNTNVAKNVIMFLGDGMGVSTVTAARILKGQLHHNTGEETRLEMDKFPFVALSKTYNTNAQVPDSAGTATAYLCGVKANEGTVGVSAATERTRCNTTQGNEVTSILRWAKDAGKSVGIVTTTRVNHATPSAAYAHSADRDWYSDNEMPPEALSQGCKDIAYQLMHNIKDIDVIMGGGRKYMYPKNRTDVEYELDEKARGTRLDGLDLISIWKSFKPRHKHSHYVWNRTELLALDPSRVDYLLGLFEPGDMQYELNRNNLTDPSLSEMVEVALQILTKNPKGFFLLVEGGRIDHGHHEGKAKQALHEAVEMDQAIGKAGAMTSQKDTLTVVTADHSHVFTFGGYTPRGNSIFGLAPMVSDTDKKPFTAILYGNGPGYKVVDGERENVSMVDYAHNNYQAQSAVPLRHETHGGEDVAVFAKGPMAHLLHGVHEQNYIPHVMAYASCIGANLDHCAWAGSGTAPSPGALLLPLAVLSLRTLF
As to the kind of experiment: Increase in ALP activity in mouse MC3T3-E1 cells at 0.1 to 10 uM after 7 days. The format is cell-based.

In another test the test system is MC3T3-E1. Description: Inhibition of etoposide-induced apoptosis in mouse MC3T3-E1 cells after 24 hrs by flow cytometry. It is filed as functional, cell-based. An outline of the steps:
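Cells washed in PBS, held 30 min in 0.5% Triton X-100/PBS/0.05% RNase A, then propidium iodide (50 μg/ml) added and kept on ice 15–30 min. Apoptosis is the hypodiploid fraction below the G0/G1 peak, by flow cytometry. Run in triplicate and repeated on three occasions.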
(In flow cytometry, cells or beads pass a laser one at a time.)

In test [4] the test system is Osteoblast. Description: Effect on MAD homolog 6 gene expression in rat primary osteoblast cells assessed as expression ratio of treated to untreated control by microarray analysis. The format is functional.
The subject of test [5] is Osteoblast. As to the kind of experiment: Inhibition of antiapoptotic activity in rat primary osteoblast cells at 1 uM after 48 hrs in presence of noggin. It is filed as functional, cell-based.

Among the data in ChEMBL document CHEMBL1156469 (2007) are Activity and Ratio values, retold here.

Calls of active or inactive are those of the source. No cut-off for these calls is given here.

In the case of `Oc1ccc(/C=C/c2cc(O)cc(O)c2)cc1` [RESVERATROL], the outcome (in test [1]; in test [2]; in test [3]; in the test on MC3T3-E1; with Osteoblast [5]) was Active. Also, the Ratio in the test with Osteoblast [4] is given as 0.38.
